We go through 36 sequences from the array DNA melting data of Ke et al. (doi:10.1101/2024.01.08.574731).

Data set [1] in a line: melting temperature; fluorescence melt of hairpins on a sequencing array, two-state fit, raised by 9.35 °C to match UV melts. The conditions noted are these: sodium 0.088 M. The method, boiled down:
(§1)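 In 50 mM Na-HEPES pH 8.0 containing 25 mM NaCl, hairpins from the library on a sequenced MiSeq flow cell were imaged for Cy3 fluorescence at 2.5 °C steps up to 60 °C, with Cy3 and quencher oligos annealed. After normalisation to pre-quench Cy3 and to control constructs, two-state fits with bootstrapping gave melting temperature and folding enthalpy. Four replicates were combined by inverse-variance weighting, and fitted temperatures were shifted up by 9.35 °C to match UV melts.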

Data set [2] in a line: folding enthalpy; higher = less favourable; fluorescence melt of hairpins on a sequencing array, two-state fit. The conditions noted are these: sodium 0.088 M. A digest of the protocol:
as §1

Turning to GGAGTGCGAAAGCATTCC (((.(((....))).))), in data set [1], the Tm is 58.1 °C. Besides, the folding enthalpy in data set [2] is -30.4 kcal/mol.

GGAGTGGGAAACCGCTCC ((((.((....)).)))): the Tm in data set [1] is 57.8 °C. The folding enthalpy in data set [2] was -44.3 kcal/mol.

For GGAGTGGGAAACCGTTCC (((..((....))..))), the Tm in data set [1] stood at 32.3 °C. Further, the folding enthalpy in data set [2] is -17.8 kcal/mol.

For GGAGTGGGAAACTACTCC (((((.(....).))))), the Tm in data set [1] came out at 49.5 °C. In data set [2], the folding enthalpy is -24.8 kcal/mol.

Turning to GGAGTTACGAAAGTATCC (((..(((....)))))), the Tm in data set [1] was determined as 26.1 °C. Also, the folding enthalpy in data set [2] was -9.09 kcal/mol.

As to GGAGTTGGAAACAACTCC (((((((....))))))), the Tm in data set [1] was determined as 65.9 °C. Further, the folding enthalpy in data set [2] was -45.3 kcal/mol.

Consider GGAGTTGGAAACAGCTTC (.((.((....)).)).), for which the Tm in data set [1] was found to be 37.1 °C. Besides, in data set [2], the folding enthalpy was -37 kcal/mol.

For the sequence GGATAAGAAATTATCC ((((((....)))))), the Tm in data set [1] came out at 42.1 °C. Further, the folding enthalpy in data set [2] is -27.6 kcal/mol.

In the case of GGATAAGGAAACTTATCC (((((((....))))))), the Tm in data set [1] was determined as 52.8 °C. Also, the folding enthalpy in data set [2] was -37.6 kcal/mol.

For the sequence GGATACGAAAGTAAATCC ((((((....)))..))), the Tm in data set [1] was determined as 35.8 °C. Also, the folding enthalpy in data set [2] was -19.4 kcal/mol.

Regarding GGATACGAAAGTAATTCC ((((((....)))..))), in data set [1], the Tm is 27.7 °C. For the same sequence, the folding enthalpy in data set [2] was -12 kcal/mol.

GGATACGAAAGTAGGTCC ((((((....)))..))): the Tm in data set [1] turned out to be 28.4 °C. In data set [2], the folding enthalpy was -8.27 kcal/mol.

Regarding GGATACGAAAGTATATCC ((((((....)))..))), the Tm in data set [1] worked out at 34.5 °C. In data set [2], the folding enthalpy is -18.3 kcal/mol.

Consider GGATACGGAAACGTATTC (.(((((....))))).), for which, in data set [1], the Tm is 45.2 °C. Also, in data set [2], the folding enthalpy was -24.8 kcal/mol.

Turning to GGATACTCGAAAGAGTCC (((..(((....)))))), in data set [1], the Tm was found to be 32.6 °C. The folding enthalpy in data set [2] was -11.7 kcal/mol.

As for GGATAGGGAAACCTGTCC (((.(((....))).))), the Tm in data set [1] was found to be 48.2 °C. Besides, in data set [2], the folding enthalpy is -30.9 kcal/mol.

GGATATCGAAAGATTCC (((.(((....)))))): the Tm in data set [1] is 39.5 °C. Further, the folding enthalpy in data set [2] was -25.9 kcal/mol.

For GGATATGGAAACATACCC ((.((((....)))).)), in data set [1], the Tm turned out to be 33.2 °C. Moreover, in data set [2], the folding enthalpy was -25.3 kcal/mol.

In the case of GGATATGGAAACATATCC (((((((....))))))), the Tm in data set [1] stood at 54.7 °C. For the same sequence, the folding enthalpy in data set [2] is -47 kcal/mol.

For GGATATGGAAACATATTC (.(((((....))))).), the Tm in data set [1] worked out at 36.9 °C. In data set [2], the folding enthalpy is -22.2 kcal/mol.

In the case of GGATATGGAAACATGTCC (((.(((....))).))), the Tm in data set [1] came out at 45.3 °C. Also, the folding enthalpy in data set [2] was -30.4 kcal/mol.

GGATCACGAAAGTGCTCC (((.(((....))).))): the Tm in data set [1] is 49.4 °C. In data set [2], the folding enthalpy is -27.4 kcal/mol.

For the sequence GGATCAGCGAAAGCTTCC (((..(((....)))))), the Tm in data set [1] was found to be 30.7 °C. Also, the folding enthalpy in data set [2] was -12.7 kcal/mol.

As to GGATCAGGAAACTGGTTC (.(.(((....))).).), the Tm in data set [1] was 29.1 °C. Further, the folding enthalpy in data set [2] is -12.2 kcal/mol.

In the case of GGATCCCGAAAGGGCTCC (((.(((....))).))), the Tm in data set [1] is 51.3 °C. Besides, the folding enthalpy in data set [2] was -26.5 kcal/mol.

For GGATCCGAAAGGAAATCC ((((((....)))..))), the Tm in data set [1] was 38.2 °C. Moreover, the folding enthalpy in data set [2] is -25.9 kcal/mol.

Take GGATCCGAAAGGAGATCC ((((((....)))..))): in data set [1], the Tm is 44.8 °C. The folding enthalpy in data set [2] was -24 kcal/mol.

Regarding GGATCCGAAAGGAGTTCC ((((((....)))..))), the Tm in data set [1] turned out to be 32.8 °C. The folding enthalpy in data set [2] was -14.8 kcal/mol.

Turning to GGATCCGAAAGGATTTCC ((((((....)))..))), in data set [1], the Tm turned out to be 37.4 °C. Further, the folding enthalpy in data set [2] is -13.7 kcal/mol.

For GGATCCGGAAACGAATCC ((((.((....)).)))), the Tm in data set [1] came to 41.8 °C. For the same sequence, in data set [2], the folding enthalpy is -29 kcal/mol.

For the sequence GGATCCGGAAACGGATTC (.(((((....))))).), the Tm in data set [1] amounted to 52 °C. Moreover, the folding enthalpy in data set [2] is -15.7 kcal/mol.

With GGATCGACGAAAGTCTCC (((..(((....)))))), in data set [1], the Tm worked out at 27.9 °C. Besides, the folding enthalpy in data set [2] is -10.6 kcal/mol.

Regarding GGATCGGAAACGATCC ((((((....)))))), the Tm in data set [1] was 66.2 °C. In data set [2], the folding enthalpy was -28.6 kcal/mol.

On to GGATCGGGAAACCGACCC ((.((((....)))).)), for which, in data set [1], the Tm worked out at 47.7 °C. In addition, the folding enthalpy in data set [2] is -31.8 kcal/mol.

Consider GGATCGGGAAACCGGTTC (.(.(((....))).).), for which, in data set [1], the Tm came to 38.2 °C. Also, the folding enthalpy in data set [2] is -20.1 kcal/mol.

As to GGATCGGGAAACTGATCC (((((.(....).))))), the Tm in data set [1] was 52.4 °C. Besides, in data set [2], the folding enthalpy is -39.1 kcal/mol.
